In ChEMBL document CHEMBL4311975, “Exploration of the antibiotic potentiating activity of indolglyoxylpolyamines” (Eur J Med Chem, 2019):
Values after ≈ are worked out from the molar mass of the structure shown.

Experiments:
Escherichia coli [1] = assay: Potentiation of doxycycline-induced antibacterial activity against Escherichia coli ATCC 25922 assessed as concentration required to restore 2 ug/ml doxycycline activity measured after 18 hrs; format: functional
How it was run: (§1)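 Inoculum was 5×10^5 CFU in MHB with two-fold serial dilutions of adjuvant plus fixed doxycycline at 2 μg/mL. […] Repeated independently in triplicate.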

Acinetobacter baumannii [2] = assay: Antibacterial activity against Acinetobacter baumannii ATCC 19606 assessed as growth inhibition incubated for 18 hrs by resazurin dye based assay; format: functional; settings: ATCC 19606 = CIP 70.34 = JCM 6841, 18 h
How it was run: (§2)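 Overnight cultures were diluted 40-fold in MHB and grown 1.5–2 h at 37 °C to mid-log phase. Cells were added at 5×10^5 CFU/mL final to two-fold compound dilutions (0.008–32 μg/mL final), in duplicate, for 18 h at 37 °C. Resazurin (0.001% final) was added for 2 h and MIC read by eye. Means, n = 2.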

[3] = Hemolytic activity against Sprague-Dawley rat RBC assessed as release of hemoglobin incubated for 1 hr; format: ADME, cell-based, Erythrocyte; settings: red blood cells (erythrocytes)
How it was run: (§3)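 Fresh Sprague-Dawley rat erythrocytes were washed in saline and resuspended at 2% v/v. Cells were incubated with compound in DMSO/PBS for 1 h at 37 °C, then centrifuged at 200 g, and supernatant absorbance read at 540 nm. Results were normalised to DMSO/PBS (0%) and 0.1% Triton X-100 (100%). Single-point testing used 50 μM; HC50 came from 10-point curves. Means of three experiments.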

Acinetobacter baumannii [4] = assay: Potentiation of chloramphenicol-induced antibacterial activity against Acinetobacter baumannii AYE assessed as concentration required to restore 2 ug/ml chloramphenicol activity measured after 18 hrs; format: functional
Acinetobacter baumannii [5] = assay: Potentiation of doxycycline-induced antibacterial activity against Acinetobacter baumannii AYE assessed as concentration required to restore 2 ug/ml doxycycline activity measured after 18 hrs; format: functional; how it was run: as §1
Escherichia coli [6] = assay: Potentiation of erythromycin-induced antibacterial activity against Escherichia coli ATCC 25922 assessed as concentration required to restore 2 ug/ml erythromycin activity measured after 18 hrs; format: functional
Pseudomonas aeruginosa [7] = assay: Potentiation of doxycycline-induced antibacterial activity against Pseudomonas aeruginosa ATCC 27853 assessed as concentration required to restore 2 ug/ml doxycycline activity measured after 18 hrs; format: functional; how it was run: as §1
Escherichia coli [8] = assay: Antibacterial activity against Escherichia coli ATCC 25922 assessed as growth inhibition incubated for 18 hrs by broth dilution method; format: functional; settings: ATCC 25922, 18 h
How it was run: (§4)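 Broth microdilution following CA-SFM recommendations. Inoculum was 10^5 CFU in Mueller-Hinton broth with two-fold serial drug dilutions. Plates were incubated 18 h at 37 °C. MIC was the lowest concentration giving complete inhibition of visible growth. Values are means, n = 3.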

Pseudomonas aeruginosa [9] = assay: Antibacterial activity against Pseudomonas aeruginosa ATCC 27853 assessed as growth inhibition incubated for 18 hrs by broth dilution method; format: functional; settings: ATCC 27853, 18 h; how it was run: as §4
Klebsiella pneumoniae [10] = assay: Potentiation of erythromycin-induced antibacterial activity against Klebsiella pneumoniae ATCC 13443 assessed as concentration required to restore 2 ug/ml erythromycin activity measured after 18 hrs; format: functional
L6 = assay: Cytotoxicity against rat L6 cells measured after 72 hrs by alamar blue assay; format: cell-based; settings: L6, 72 h
How it was run: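 Rat L6 myoblasts, 4×10^4/well in RPMI 1640 with L-glutamine and 10% FBS, received seven 3-fold dilutions (90 to 0.123 μg/mL) for 72 h. Alamar Blue was added for 2 h and fluorescence read at ex 536/em 588 nm. Podophyllotoxin served as reference. Means, n = 2.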

Staphylococcus aureus = assay: Antibacterial activity against Staphylococcus aureus ATCC 25923 assessed as growth inhibition incubated for 18 hrs by broth dilution method; format: functional; settings: ATCC 25923, 18 h; how it was run: as §4
Pseudomonas aeruginosa [11] = assay: Potentiation of chloramphenicol-induced antibacterial activity against Pseudomonas aeruginosa ATCC 27853 assessed as concentration required to restore 2 ug/ml chloramphenicol activity measured after 18 hrs; format: functional
Pseudomonas aeruginosa [12] = assay: Potentiation of erythromycin-induced antibacterial activity against Pseudomonas aeruginosa ATCC 27853 assessed as concentration required to restore 2 ug/ml erythromycin activity measured after 18 hrs; format: functional
Klebsiella pneumoniae [13] = assay: Antibacterial activity against Klebsiella pneumoniae ATCC 700603 assessed as growth inhibition incubated for 18 hrs by resazurin dye based assay; format: functional; settings: Klebsiella pneumoniae, 700603, 18 h; how it was run: as §2
Klebsiella pneumoniae [14] = assay: Potentiation of chloramphenicol-induced antibacterial activity against Klebsiella pneumoniae ATCC 13443 assessed as concentration required to restore 2 ug/ml chloramphenicol activity measured after 18 hrs; format: functional
Escherichia coli [15] = assay: Potentiation of chloramphenicol-induced antibacterial activity against Escherichia coli ATCC 25922 assessed as concentration required to restore 2 ug/ml chloramphenicol activity measured after 18 hrs; format: functional
Escherichia coli [16] = assay: Potentiation of nalidixic acid-induced antibacterial activity against Escherichia coli ATCC 25922 assessed as concentration required to restore 2 ug/ml nalidixic acid activity measured after 18 hrs; format: functional
[17] = tested on: Staphylococcus intermedius; assay: Antibacterial activity against Staphylococcus intermedius 1051997 assessed as growth inhibition incubated for 18 hrs by broth dilution method; format: functional; settings: Staphylococcus intermedius, 1051997, 18 h; how it was run: as §4
Pseudomonas aeruginosa [18] = assay: Potentiation of nalidixic acid-induced antibacterial activity against Pseudomonas aeruginosa ATCC 27853 assessed as concentration required to restore 2 ug/ml nalidixic acid activity measured after 18 hrs; format: functional
Klebsiella pneumoniae [19] = assay: Potentiation of nalidixic acid-induced antibacterial activity against Klebsiella pneumoniae ATCC 13443 assessed as concentration required to restore 2 ug/ml nalidixic acid activity measured after 18 hrs; format: functional
[20] = Hemolytic activity against Sprague-Dawley rat RBC assessed as release of hemoglobin at 50 uM incubated for 1 hr relative to control; format: ADME, cell-based, Erythrocyte; settings: red blood cells (erythrocytes), read-out: Activity; how it was run: as §3
Acinetobacter baumannii [21] = assay: Potentiation of erythromycin-induced antibacterial activity against Acinetobacter baumannii AYE assessed as concentration required to restore 2 ug/ml erythromycin activity measured after 18 hrs; format: functional
Acinetobacter baumannii [22] = assay: Potentiation of nalidixic acid-induced antibacterial activity against Acinetobacter baumannii AYE assessed as concentration required to restore 2 ug/ml nalidixic acid activity measured after 18 hrs; format: functional
Candida albicans = assay: Antifungal activity against Candida albicans ATCC 90028 assessed as growth inhibition incubated for 36 hrs by resazurin dye based assay; format: functional; settings: ATCC 90028, 36 h
How it was run: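 Yeast was grown 3 days on YPD agar at 30 °C. Colonies were suspended and diluted in YNB broth to 2.5×10^3 CFU/mL, then added to two-fold compound dilutions (0.008–32 μg/mL final), in duplicate. Plates stood 36 h at 35 °C without shaking. Means, n = 2.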

Cryptococcus neoformans = assay: Antifungal activity against Cryptococcus neoformans ATCC 208821 assessed as growth inhibition incubated for 36 hrs by resazurin dye based assay; format: functional; settings: ATCC 208821, 36 h
How it was run: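 Cryptococcus was grown 3 days on YPD agar at 30 °C, suspended, and diluted in YNB broth to 2.5×10^3 CFU/mL. Cells were exposed to 0.008–32 μg/mL compound (final), in duplicate, for 36 h at 35 °C without shaking. Resazurin (0.006% final) was added for a further 3 h. MIC was read from absorbance at OD570–600. Means, n = 2.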

Klebsiella pneumoniae [23] = assay: Potentiation of doxycycline-induced antibacterial activity against Klebsiella pneumoniae ATCC 13443 assessed as concentration required to restore 2 ug/ml doxycycline activity measured after 18 hrs; format: functional; how it was run: as §1

Work on `O=C(NCCCNCCCCNCCCNC(=O)C(=O)c1c[nH]c2cc(Br)ccc12)C(=O)c1c[nH]c2cc(Br)ccc12` yielded an Activity (Escherichia coli [1]) of 6.25 µM, an MIC (Acinetobacter baumannii [2]) greater than 34 µM and an HC50 at 1 h [3] of 20 µM. For the same molecule, the Activity (Acinetobacter baumannii [4]) was greater than 200 µM, the Activity (Acinetobacter baumannii [5]) was 25 µM and the Activity (Escherichia coli [6]) was 50 µM. The Activity (Pseudomonas aeruginosa [7]) was 6.25 to 12.5 µM, the MIC (Escherichia coli [8]) was 100 µM (≈ 70.2 µg/mL) and the MIC (Pseudomonas aeruginosa [9]) was 100 µM (≈ 70.2 µg/mL). It also gave an Activity (Klebsiella pneumoniae [10]) of 50 µM, an IC50 (L6) of 7.7 µM and an MIC (Staphylococcus aureus) of 6.25 µM (≈ 4.39 µg/mL). It also gave an Activity (Pseudomonas aeruginosa [11]) greater than 200 µM, an Activity (Pseudomonas aeruginosa [12]) of 200 µM and an MIC (Klebsiella pneumoniae [13]) greater than 34 µM. It also gave an Activity (Klebsiella pneumoniae [14]) of 200 µM, an Activity (Escherichia coli [15]) greater than 200 µM and an Activity (Escherichia coli [16]) greater than 200 µM. It also gave an MIC [17] of 3.12 µM (≈ 2.2 µg/mL), an Activity (Pseudomonas aeruginosa [18]) of 50 µM and an Activity (Klebsiella pneumoniae [19]) of 25 µM. It also gave a hemolysis at 1 h, 50 µM [20] of 91%, an Activity (Acinetobacter baumannii [21]) of 25 µM and an Activity (Acinetobacter baumannii [22]) of 200 µM. It also gave an MIC (Candida albicans) of 17.2 µM (≈ 12.1 µg/mL), an MIC (Cryptococcus neoformans) of 1.1 µM (≈ 0.773 µg/mL) and an Activity (Klebsiella pneumoniae [23]) of 6.25 µM.
